Compound activity from PubChem BioAssay.
Hsp70 activator: Hsp70 transcriptional activation, primary screen; HeLa Hsp70 promoter luciferase reporter, luminescence; scaled: vehicle 0, proteasome-inhibitor control 100%; activation, % at 10 µM; 200,000 compounds, 0.04% hits;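 active = activation above the mean across all tested compounds plus 3 SD, cutoff set per campaign, cut at about 5.5% in these data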;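 also: 100% = MG132 at 30 µM as the positive control and 0% = DMSO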
Autophagy HCS: autophagy modulation, high-content screen; MEF GFP-LC3 puncta imaging; test concentration mostly 10 µM; calls only at 10 µM (by protocol); 190,000 compounds, 0.98% hits; AID 463193;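 active = percentage of spot-positive cells more than 3 SD above its plate mean, without a fluorescence outlier flag or 80% toxicity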;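 also: spot-positive cell cutoff set from DMSO-treated cells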
Dynein transport: blocks dynein driven cargo transport along microtubules | 3617.4 mouse cells, GR-EGFP nuclear translocation imaging; test concentration mostly 20 µM; stimulated with dexamethasone, 1 µM; stronger effect = lower value | z-score, hits read low | 220,000 compounds, 0.47% hits | AID 1381;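 active = plate z-score of nuclear minus cytoplasmic receptor signal below a set negative limit, without overly bright fluorescence or cell loss, cut at about -3.5 in these data, passing the limit was not always enough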;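 also: z-score of nuclear minus cytoplasmic ring GR-EGFP intensity difference per well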
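Buffer or medium: tetracycline-free induction medium containing charcoal-stripped FBS / Reagent: dexamethasone agonist, 1.0 µM final, for 30 min / Technique: automated 10x imaging of fixed Hoechst-stained cells / Times: induction 48 h, compound 1 h, agonist 30 min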
MT stabilize HCS: microtubule stabilization, imaging screen; AID 2205; % tubulin-high responders, % at 10 µM; HeLa tubulin immunostaining HCS, 24 h; share of cells brighter than vehicle mean+2SD; 200,000 compounds, 0.83% hits;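 active = plate Z-score above 3 for both tubulin-high and condensed-nucleus cell shares, with cell loss under 80%, at 10 µM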;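 also: anti alpha tubulin signal scored within the nucleus-defined area of each cell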
bCat nuc transl: alters nuclear translocation of beta-catenin in HeLa cells; immunofluorescence imaging; nuclear translocation activity, % at 5 µM; 190,000 compounds, 0.3% hits;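 active = nuclear translocation activity above 50% at 5 µM, with a well cell count of 50 or more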;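 also: per-cell ratio of nuclear to cytoplasmic median beta-catenin stain intensity; plate controls were DMSO negative control for no effect and GSK-3 inhibitor IX positive control for full effect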
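Signal – beta-catenin immunofluorescence imaging with DAPI · Test system – human HeLa cell line · Dosing – 5 µM primary single dose, 0.1% DMSO, 0.02–20 µM confirmation series · Measure – % activation, nuclear-to-cytoplasmic median beta-catenin signal ratio per cell · Incubation – 24 h compound exposure at 37°C, 5% CO2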
Numbers without * were called inactive; i = inactive; . = no result given; + = active, no number. This is a sample that favours compounds with a hit; in the whole collection about 2.1% have one here.

SMILES	Hsp70 activator	Autophagy HCS	Dynein transport	MT stabilize HCS	bCat nuc transl
COc1cc(/C=C2\COC/C(=C\c3cc(OC)c(OC)c(OC)c3)C2=O)cc(OC)c1OC	.	.	-6.6*	.	-1
CC(=O)c1ccc(N2CCN(C(=O)C3CCC3)CC2)cc1	0	+	0.16	2	.
NC(=O)c1ccccc1NC(=S)NC(=O)CCc1ccccc1	-1	i	0.82	23*	.
COc1ccccc1NC(=S)N1CCC(c2nc3cc(C)c(C)cc3[nH]2)CC1	0	i	0.15	3	0
Cc1cccc(N2CC(C(=O)O)CC2=O)c1C (stereo not drawn)	.	.	0.37	.	0
Cn1cc(/C=C(\C#N)C(=O)Nc2cccc([N+](=O)[O-])c2)c2ccccc21	0	+	0.39	2	0
NC(N)=N/N=C/c1ccc(Br)cc1	0	i	-0.13	24*	113*
CC(=O)N1CCc2c(sc(NC(=O)c3ccc4c(c3)OCCO4)c2C#N)C1	0	i	-0.54	34*	57*
CC1CN=C(N(C(=S)Nc2ccccc2)c2cccc(C(F)(F)F)c2)S1 (stereo not drawn)	.	.	-0.91	.	0
COc1ccc2o/c(=N\O)c(C(=O)Nc3ccccc3OC)cc2c1	0	i	-4.2*	2	1
Cc1cc(C(F)(F)F)c(C#N)c(SCC(=O)Nc2nc3cc(Br)ccc3s2)n1	0	+	0.51	6	0
Cc1c(C(=O)C(=O)N2CC=C(c3ccccc3)CC2)c2ccccc2n1C	0	i	-0.54	15	62*
O=C(NN1C(=O)C2CC=C(Cl)CC2C1=O)c1ccncc1 (stereo not drawn)	0	i	2.7	3	-2
CN(C)/C=C/C(=O)c1cccc([N+](=O)[O-])c1	0	+	-0.6	2	-2
O=c1[nH]c(=O)n(C2CCCCCC2)c(O)c1C=NCc1ccc(F)cc1	0	i	0.78	5	.
COc1ccccc1NC(=S)N(Cc1ccco1)Cc1cc2cccc(C)c2[nH]c1=O	0	i	0.53	4	5
COc1ccc(CN2C(=O)c3ccccc3C2C(=O)NCc2cccnc2)c(OC)c1 (stereo not drawn)	0	+	1.2	4	-4
Cc1ccc(CNC(=O)Cc2ccc(-n3cccc3)cc2)cc1	0	i	-0.57	10	-2
O=C(N/N=C/c1cccs1)c1cc(C2CC2)nc2ccccc12	0	i	1.3	17*	61*
Cc1nc(C)c(-c2csc(Nc3cccc(O)c3)n2)s1	0	i	0.61	7	1
Cc1cc(/C=N/NC(=O)c2cccc(F)c2)c(C)n1-c1ccccc1	0	i	-1.2	16*	9
COC(=O)c1sc(N2C(=O)c3oc4ccccc4c(=O)c3C2c2cccs2)nc1C (stereo not drawn)	0	+	-0.089	4	1
CC(CSc1nnnn1-c1ccccc1)Cn1c(N2CCCC2)nc2c1c(=O)[nH]c(=O)n2C (stereo not drawn)	0	+	-0.3	3	-2
CCN(CC)CCNC(=O)c1c(C)n(-c2ccccc2)c2cc(Br)c(OC)cc12	0	+	-5.2	3	0
Cc1ccc2[nH]c3c(c2c1)CN(C(=O)CN1CCN(c2cccc(C)c2C)CC1)CC3	3	i	-1.6	2	.
SMILES	Hsp70 activator	Autophagy HCS	Dynein transport	MT stabilize HCS	bCat nuc transl
O=C(CCC(=O)N/N=C/c1cc(Cl)cc(Cl)c1O)NCc1ccccc1	0	i	0.59	3	0
CC(=O)OC1COC(OC2C(O)C(C)OC(OC3C(OC4CCC5(C)C(CCC6(C)C5CC=C5C7CC(C)(C)CCC7(C(=O)O)CCC56C)C4(C)CO)OCC(O)C3O)C2O)C(O)C1OC(C)=O (stereo not drawn)	-1	i	-5.3*	2	-3
CCc1nc(Sc2nnnn2-c2ccccc2)c2c3c(sc2n1)CCCC3	0	i	-0.15	5	-2
COCCN1CCC(CNCc2cn(-c3cc(C)ccc3C)nc2-c2ccccc2)C1 (stereo not drawn)	0	i	-0.36	.	2
CC1=C(C(=O)OCC2CCCO2)C(c2ccsc2)C2=C(CCCC2=O)N1 (stereo not drawn)	0	i	0.26	3	1
C=CCc1ccc(OCCOCCNCCCC)c(OC)c1	0	+	0.1	1	0
COc1ccc2[nH]c(=O)c(CN(C)C(=O)c3ccncc3)cc2c1	0	i	-0.64	2	-5
COc1ccc(C(C[N+](=O)[O-])c2c(-c3ccccc3)cc3ccccn23)cc1OC (stereo not drawn)	0	i	-1.6	1	3
COc1ccc2nc(SCC(=O)Nc3ccc(S(=O)(=O)N4CCCC4)cc3)c(C#N)cc2c1	-1	i	-0.13	3	-2
CCNc1ccc(Br)cc(C(=O)/C=C/c2ccc3c(c2)OCO3)c1=O	0	i	-0.96	8	2
CCc1ccc(CCC(=O)Nc2ncc(Cc3ccccc3Cl)s2)o1	0	i	0.21	12*	150*
CC(=O)c1cccc(Nc2cc(C)nc3c(C)cc(C)cc23)c1	0	i	0.21	2	-3
Cc1cc(NC(=O)CSc2nc(N)c(NC(=O)c3ccco3)c(=O)[nH]2)no1	.	.	-0.73	.	0
CC(C)c1ccc(/C=C(\c2nc3ccccc3[nH]2)S(=O)(=O)c2ccccc2)cc1	0	i	-3.4	27*	27
Cc1nn(-c2ccccc2)c(C)c1NC(=O)c1cccs1	0	i	-0.38	41*	.
CCOC(=O)N1CCN(C(=O)CSc2nnc(-c3ccc(C(C)(C)C)cc3)o2)CC1	0	+	-0.15	3	-3
CCc1[nH]c(C(=O)O)c(C)c1C(=O)OC	.	.	-0.98	.	-1
CCOC(=O)c1oc2ccc(S(=O)(=O)n3nc(-c4ccc(OC)cc4)cc3N)cc2c1C	0	i	-0.37	13*	1
C=CCOc1c(Cl)cc(CNc2ccc(N(C)C)cc2)cc1OC	0	i	-0.88	32*	4
Cc1cccc(C(=O)N2CCCCCC2)c1	0	i	-0.42	1	.
COC(=O)c1ccc2c(=O)n(Cc3ccc(C(=O)NCCCN4CCC(C)CC4)cc3)c(=S)[nH]c2c1	0	i	0.35	5	-2
CCN(CC)c1ccc(-c2nn3c(-c4cccnc4)nnc3s2)cc1	0	i	-1.1	38*	6
Cc1cc(NC(=O)/C(C#N)=C/c2ccc(-c3ccc(SC(F)F)cc3)o2)n(-c2ccccc2)n1	0	+	0.045	2	-2
CN1C2C=C3C(C#N)=C(N)C(C#N)(C#N)[C@H](c4c(F)cccc4F)[C@H]3C1CC2 (stereo partly drawn)	0	i	-1.3	4	1
S=C(N/N=C/c1cccc2ccccc12)Nc1cccc(Cl)c1	.	.	-0.074	.	0
CN(Cc1nc(-c2cnccn2)no1)Cc1n[nH]c2c1CCCC2	0	i	1.4	1	3
CCOC(=O)C(=O)c1cn(C2OCC(OC(C)=O)C(OC(C)=O)C2OC(C)=O)c2ccccc12 (stereo not drawn)	0	i	-0.49	2	-1
